The values below come from ChEMBL document CHEMBL4152221, “Synthesis and structure-activity relationship of furoquinolinediones as inhibitors of Tyrosyl-DNA phosphodiesterase 2 (TDP2)” (Eur J Med Chem, 2018).

Calls of active or inactive are those of the source.

The target of assay [1] is T1, Tyrosyl-DNA phosphodiesterase 1 (Homo sapiens, UniProt Q9NUW8). The experiment in a line: Inhibition of recombinant TDP1 (unknown origin) at 111 uM using 5'-[32P]-labeled N14Y as substrate after 15 mins by PAGE analysis. In short, it runs like this: (§1)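 5'-32P-labeled N14Y (3'-phosphotyrosyl single-stranded oligo) at 1 nM with 10 pM recombinant TDP1, 15 min at room temperature. Three-fold dilutions up to 111 μM. Gels scanned and quantified by densitometry. Positive control: AM-8-3.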

For assay [2], the target named is T2, Tyrosyl-DNA phosphodiesterase 2 (Homo sapiens, UniProt O95551).
T2 sequence (O95551 whole entry): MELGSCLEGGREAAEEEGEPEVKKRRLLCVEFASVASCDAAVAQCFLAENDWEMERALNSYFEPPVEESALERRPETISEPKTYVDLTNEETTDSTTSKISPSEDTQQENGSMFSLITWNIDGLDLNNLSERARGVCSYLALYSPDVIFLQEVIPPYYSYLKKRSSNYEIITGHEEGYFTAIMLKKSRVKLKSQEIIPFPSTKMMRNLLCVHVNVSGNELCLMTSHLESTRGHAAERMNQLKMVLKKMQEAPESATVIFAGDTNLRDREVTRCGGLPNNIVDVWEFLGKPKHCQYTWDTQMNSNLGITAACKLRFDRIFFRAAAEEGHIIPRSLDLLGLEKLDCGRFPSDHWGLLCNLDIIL
The experiment in a line: Inhibition of human TDP2 expressed in TDP2 deficient chicken DT40 whole cell extracts using TY19 DNA as substrate after 15 mins by PAGE analysis. The procedure, abridged: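 Extract from 1×10^7 TDP2-knockout DT40 cells complemented with human TDP2, lysed 15 min on ice, spun at 12000 g for 10 min, stored at -80 °C. TY19 substrate at 1 nM with 5 μg/mL extract, ±inhibitor, 15 min at room temperature in LMP2 buffer. Gel densitometry. IC50 is mean ± SD of ≥3 independent experiments.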

The target of assay [3] is DNA topoisomerase 2-alpha (Homo sapiens) (UniProt P11388). The experiment in a line: Poisoning activity at Top2alpha in human CCRF-CEM cells assessed as TOP2-DNA covalent cleavage complex up to 100 uM after 2 hrs by Western blot analysis based ICE assay. The assay is classed as cell-based. In short, it runs like this: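 ICE assay: 60×10^5 CCRF-CEM cells exposed to compound for 2 h, then lysed in 1% Sarkosyl to detect TOP2–DNA covalent cleavage complexes. Etoposide at 10 and 50 μM served as positive control, with one lane co-treated with 10 μM etoposide.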
In general terms: A western blot detects proteins with antibodies after separation by electrophoresis.

Assay [4] addresses T2, Tyrosyl-DNA phosphodiesterase 2. The experiment in a line: (§2) Inhibition of recombinant human TDP2 using TY18 (alpha-[32P]-cordycepin-3'-labeled) as substrate after 15 mins by PAGE analysis. The procedure, abridged:
(§3)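 32P-cordycepin-3'-labeled TY18 substrate at 1 nM with 25 pM recombinant human TDP2, 15 min at room temperature. Buffer: 50 mM Tris-HCl pH 7.5, 80 mM KCl, 5 mM MgCl2, 0.1 mM EDTA, 1 mM DTT, 40 μg/mL BSA, 0.01% Tween 20. Six or eight three-fold dilutions up to 111 μM. Gel densitometry; IC50 is mean ± SD of ≥3 independent experiments. Positive control: SV-163.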

The species named for assay [5] is Homo sapiens. The experiment in a line: Inhibition of Top2 (unknown origin) assessed as decrease in relaxation of supercoiled pBR322 DNA at 25 uM. In short, it runs like this: (§4)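 Supercoiled pBR322 plasmid incubated with TOP1 or TOP2 enzyme, with or without test compound at 25 μM. Relaxed and supercoiled forms separated on agarose gel. Positive controls: camptothecin for TOP1, etoposide for TOP2.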

The target in assay [6] is T3, DNA topoisomerase 1 (Homo sapiens) (UniProt P11387).
T3 sequence (whole entry): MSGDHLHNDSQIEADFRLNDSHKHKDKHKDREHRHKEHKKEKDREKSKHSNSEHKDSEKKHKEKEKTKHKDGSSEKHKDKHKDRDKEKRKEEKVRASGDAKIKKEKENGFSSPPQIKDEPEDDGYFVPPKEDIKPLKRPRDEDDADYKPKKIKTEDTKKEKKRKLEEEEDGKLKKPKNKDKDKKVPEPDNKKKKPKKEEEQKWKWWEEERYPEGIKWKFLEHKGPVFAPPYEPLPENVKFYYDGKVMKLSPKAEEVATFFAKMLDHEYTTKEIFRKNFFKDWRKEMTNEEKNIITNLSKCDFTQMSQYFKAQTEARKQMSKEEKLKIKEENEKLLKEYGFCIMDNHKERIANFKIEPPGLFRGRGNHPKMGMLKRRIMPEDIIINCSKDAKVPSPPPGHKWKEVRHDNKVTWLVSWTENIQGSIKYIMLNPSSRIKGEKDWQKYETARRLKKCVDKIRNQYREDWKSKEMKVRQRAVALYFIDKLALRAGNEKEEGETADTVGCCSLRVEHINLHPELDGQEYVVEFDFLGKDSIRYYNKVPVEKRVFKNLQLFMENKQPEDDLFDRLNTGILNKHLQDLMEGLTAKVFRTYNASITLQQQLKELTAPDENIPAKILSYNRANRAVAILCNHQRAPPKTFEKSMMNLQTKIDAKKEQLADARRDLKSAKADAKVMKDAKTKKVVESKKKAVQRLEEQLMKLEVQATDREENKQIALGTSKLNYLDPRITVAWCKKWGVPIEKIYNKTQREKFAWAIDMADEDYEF
The experiment in a line: Inhibition of Top1 (unknown origin) assessed as decrease in relaxation of supercoiled pBR322 DNA at 25 uM. In short, it runs like this: as §4

The target of assay [7] is T4, Tyrosyl-DNA phosphodiesterase 2 (Homo sapiens) (UniProt O95551).
T4 sequence (whole entry): T2 sequence (O95551 whole entry)
The experiment in a line: Inhibition of recombinant human TDP2 at 111 uM using alpha-[32P]-cordycepin-3'-labeled TY18 as substrate after 15 mins by PAGE analysis. The procedure, abridged:
as §3

Assay [8] addresses T4, Tyrosyl-DNA phosphodiesterase 2 (Homo sapiens). The description is as §2. The procedure, abridged: as §3
For assay [9], the target named is DNA topoisomerase 2-alpha (Homo sapiens) (UniProt P11388). The experiment in a line: Poisoning activity at Top2alpha in human CCRF-CEM cells assessed as TOP2-DNA covalent cleavage complex up to 50 uM after 2 hrs by Western blot analysis based ICE assay. The format is cell-based. In short, it runs like this: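 60×10^5 CCRF-CEM cells treated 2 h with compound at 10 or 50 μM, alone or combined with 10 μM etoposide, then lysed in 1% Sarkosyl. TOP2-DNA covalent complexes detected by ICE assay. Etoposide at 10 and 50 μM served as positive control.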

Assay [10] addresses T1, Tyrosyl-DNA phosphodiesterase 1. Description: Inhibition of recombinant TDP1 (unknown origin) using 5'-[32P]-labeled N14Y as substrate after 15 mins by PAGE analysis. The procedure, abridged: as §1

T1 sequence (Q9NUW8 whole entry): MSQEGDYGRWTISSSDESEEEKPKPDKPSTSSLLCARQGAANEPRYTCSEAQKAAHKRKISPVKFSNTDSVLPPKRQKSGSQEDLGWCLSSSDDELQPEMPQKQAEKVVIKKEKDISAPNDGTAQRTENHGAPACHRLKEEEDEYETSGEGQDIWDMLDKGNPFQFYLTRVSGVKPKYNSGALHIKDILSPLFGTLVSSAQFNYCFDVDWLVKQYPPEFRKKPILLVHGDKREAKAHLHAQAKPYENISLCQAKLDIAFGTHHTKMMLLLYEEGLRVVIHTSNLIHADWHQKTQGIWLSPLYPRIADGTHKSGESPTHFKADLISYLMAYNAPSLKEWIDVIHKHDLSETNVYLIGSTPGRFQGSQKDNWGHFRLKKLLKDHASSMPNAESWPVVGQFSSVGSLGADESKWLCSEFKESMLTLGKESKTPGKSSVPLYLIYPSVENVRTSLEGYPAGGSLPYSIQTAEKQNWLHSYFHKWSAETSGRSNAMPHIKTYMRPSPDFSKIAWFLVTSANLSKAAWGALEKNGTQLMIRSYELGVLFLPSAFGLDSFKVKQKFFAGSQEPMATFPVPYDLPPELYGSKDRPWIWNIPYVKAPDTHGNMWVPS
DNA topoisomerase 2-alpha (Homo sapiens), sequence (P11388 whole entry): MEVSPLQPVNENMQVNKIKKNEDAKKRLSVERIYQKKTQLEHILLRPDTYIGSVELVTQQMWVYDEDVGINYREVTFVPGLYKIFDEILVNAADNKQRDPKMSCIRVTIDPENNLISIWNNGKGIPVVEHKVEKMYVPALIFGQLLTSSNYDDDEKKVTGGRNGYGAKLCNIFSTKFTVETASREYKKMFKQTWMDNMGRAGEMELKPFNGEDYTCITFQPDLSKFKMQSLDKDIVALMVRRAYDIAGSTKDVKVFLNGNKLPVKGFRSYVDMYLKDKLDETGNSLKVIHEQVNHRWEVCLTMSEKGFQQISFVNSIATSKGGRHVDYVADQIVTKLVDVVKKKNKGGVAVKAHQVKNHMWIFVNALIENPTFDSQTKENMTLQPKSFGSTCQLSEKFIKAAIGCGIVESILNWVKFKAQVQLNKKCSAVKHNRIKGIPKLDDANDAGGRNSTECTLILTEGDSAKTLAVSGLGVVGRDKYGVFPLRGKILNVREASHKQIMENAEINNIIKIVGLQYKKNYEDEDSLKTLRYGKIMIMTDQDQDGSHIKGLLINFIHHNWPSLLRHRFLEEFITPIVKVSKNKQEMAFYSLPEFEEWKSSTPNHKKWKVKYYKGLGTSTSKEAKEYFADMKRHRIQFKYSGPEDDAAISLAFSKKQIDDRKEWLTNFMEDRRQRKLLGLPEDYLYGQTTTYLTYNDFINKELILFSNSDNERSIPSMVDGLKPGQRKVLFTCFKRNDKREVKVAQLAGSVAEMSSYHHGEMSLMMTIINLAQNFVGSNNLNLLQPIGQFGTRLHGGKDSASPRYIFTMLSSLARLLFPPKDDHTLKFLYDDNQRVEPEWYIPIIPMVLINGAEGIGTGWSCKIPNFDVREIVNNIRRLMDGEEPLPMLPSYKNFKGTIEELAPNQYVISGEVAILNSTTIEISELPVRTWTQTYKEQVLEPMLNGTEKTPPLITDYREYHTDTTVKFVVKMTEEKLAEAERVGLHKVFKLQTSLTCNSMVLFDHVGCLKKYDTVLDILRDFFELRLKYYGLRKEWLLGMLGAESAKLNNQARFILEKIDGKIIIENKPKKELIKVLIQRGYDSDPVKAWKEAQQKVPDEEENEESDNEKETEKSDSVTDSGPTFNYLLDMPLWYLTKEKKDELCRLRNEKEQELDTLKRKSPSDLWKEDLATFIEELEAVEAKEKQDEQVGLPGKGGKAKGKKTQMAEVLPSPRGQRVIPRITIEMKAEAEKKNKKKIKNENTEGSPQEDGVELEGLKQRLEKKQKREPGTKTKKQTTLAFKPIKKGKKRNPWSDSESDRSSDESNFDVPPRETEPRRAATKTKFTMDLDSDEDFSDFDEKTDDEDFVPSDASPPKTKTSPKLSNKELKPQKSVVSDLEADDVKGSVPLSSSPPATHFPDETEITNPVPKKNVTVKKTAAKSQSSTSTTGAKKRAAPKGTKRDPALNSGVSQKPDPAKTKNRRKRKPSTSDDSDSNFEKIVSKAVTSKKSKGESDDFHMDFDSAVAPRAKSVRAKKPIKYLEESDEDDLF

One may read the inhibition as the share of the control response that was lost under treatment. A word on the IC50: it is the concentration at which inhibition is half-maximal. As to `CCOC(=O)c1c(C)oc2c1C(=O)c1ncccc1C2=O`, the inhibition result in [1], in assay [5] and in [6] was “inactive” in each case. For the same compound, the IC50 in [2] stood at 22 µM; in [4], 11 µM. Further, the outcome in assay [3] was inactive.
Regarding `Cc1oc2c(c1C(=O)Oc1ccccc1O)C(=O)c1ncccc1C2=O`, in assay [1], the inhibition result is “inactive”. The IC50 in assay [2] stood at 6.6 µM; in assay [4], 7.6 µM. The inhibition was 100% in assay [7] and “Dose-dependent effect” in assay [8].
Turning to `CCOC(=O)c1noc2c1C(=O)c1cccnc1C2=O`, the inhibition entry in [1], in [5] and in assay [6] was “inactive” in each case. Also, the IC50 in assay [2] worked out at 2.1 µM; in [4] it was 1.9 µM. In addition, the inhibition in [7] was 100%; in assay [8] it was “Dose-dependent effect”. In addition, in assay [9], the result was inactive.
Turning to `Cc1oc2c(c1C(=O)OC[C@@H](O)CO)C(=O)c1ncccc1C2=O`, in assay [1], the inhibition entry was “inactive”. Besides, the figures for the IC50 in assay [2] and in assay [4] were 14 µM and 12 µM, respectively. The inhibition in [7] is 100%; in assay [8], “Dose-dependent effect”.
In the same order, the values of `Cc1oc2c(c1C(=O)Oc1cccc(O)c1)C(=O)c1ncccc1C2=O` are “inactive”, 8.8 µM, 29 µM, 100% and “Dose-dependent effect”.
With `Cc1oc2c(c1C(=O)OCCO)C(=O)c1ncccc1C2=O`, the inhibition result in assay [1] was “inactive”. For the same compound, the IC50 is 9.8 µM in assay [2] and 20 µM in assay [4]. Also, the inhibition in assay [7] was 100%; in assay [8], “Dose-dependent effect”.
Regarding `COC(=O)c1sccc1OC(=O)c1c(C)oc2c1C(=O)c1ncccc1C2=O`, the IC50 in assay [2] was found to be 24 µM; in [10] it was 38 µM; in assay [4], 22 µM.
For the compound `Cc1oc2c(c1C(=O)OCCCO)C(=O)c1ncccc1C2=O`, the inhibition result in assay [1] was “inactive”. The IC50 in [2] was 11 µM; in assay [4] it was 17 µM. Further, the inhibition is 100% in [7] and “Dose-dependent effect” in assay [8].
Turning to `N#Cc1ccc2cc3c(=O)[nH]c(=O)nc-3n(-c3cccc(-c4nnn[nH]4)c3)c2c1`, the inhibition is 100% in assay [7] and “Dose-dependent effect” in assay [8].
As for `Cc1oc2c(c1C(=O)Oc1ccc([N+](=O)[O-])cc1)C(=O)c1ncccc1C2=O`, the IC50 in assay [10] turned out to be 48 µM; in assay [4] it was 28 µM.
Consider `Cc1oc2c(c1C(=O)OC[C@H](O)CO)C(=O)c1ncccc1C2=O`, for which the inhibition entry in [1] was “inactive”. Moreover, the half-maximal inhibitory concentration (IC50) amounted to 15 µM in assay [2] and 50 µM in [4].
Regarding `COP(=O)(CCOC(=O)c1c(C)oc2c1C(=O)c1ncccc1C2=O)OC`, the inhibition result in assay [1] is “inactive”. Also, the IC50 in assay [2] worked out at 17 µM; in assay [4], 9 µM.
The matching figures for `COC(=O)[C@H](Cc1ccc(OC(=O)c2c(C)oc3c2C(=O)c2ncccc2C3=O)cc1)NC(C)=O`: “inactive”, 17 µM and 23 µM.
Take `Cc1oc2c(c1C(=O)Oc1ccc(S(C)(=O)=O)cc1)C(=O)c1ncccc1C2=O`: the inhibition entry in [1] was “inactive”. Besides, the figures for the IC50 in assay [2] and in assay [4] were 16 µM and 14 µM, respectively.
The matching figures for `Cc1oc2c(c1C(=O)Oc1cccc(Cl)c1)C(=O)c1ncccc1C2=O`: “inactive”, 11 µM and 14 µM.
The matching figures for `Cc1oc2c(c1C(=O)OCC(F)(F)F)C(=O)c1ncccc1C2=O`: “inactive”, 24 µM and 28 µM.
The matching figures for `Cc1oc2c(c1C(=O)Oc1ccc(C#N)cc1)C(=O)c1ncccc1C2=O`: “inactive”, 13 µM and 15 µM.
On to `CC(=O)N1CCN(c2ccc(OC(=O)c3c(C)oc4c3C(=O)c3ncccc3C4=O)cc2)CC1`, for which the inhibition entry in assay [1] was “inactive”. The IC50 in assay [2] is 34 µM; in assay [4], 37 µM.
For the compound `Cc1oc2c(c1C(=O)OCCc1ccccc1)C(=O)c1ncccc1C2=O`, the inhibition result in [1] is “inactive”. Further, the IC50 in [2] was determined as 24 µM; in [4], 53 µM.
In the same order, the values of `Cc1oc2c(c1C(=O)Oc1cccc(-c3cn(CCCO)nn3)c1)C(=O)c1ncccc1C2=O` are “inactive”, 8.3 µM and 8.1 µM.
In the same order, the values of `Cc1oc2c(c1C(=O)OCCCCO)C(=O)c1ncccc1C2=O` are “inactive”, 12 µM and 26 µM.
As to `Cc1oc2c(c1C(=O)Oc1ccccc1)C(=O)c1ncccc1C2=O`, the inhibition result in assay [1] is “inactive”. The results for the IC50 in assay [2] and in [4] were 10 µM and 18 µM, respectively. Moreover, the inhibition in [7] was 100%; in assay [8], “Dose-dependent effect”.
Take `CCOC(=O)c1noc2c1C(=O)c1ncccc1C2=O`: the inhibition result in assay [1], in [5] and in assay [6] was “inactive” in each case. The IC50 in [2] came out at 3.1 µM; in assay [4], 3.3 µM. Also, the inhibition is 100% in assay [7] and “Dose-dependent effect” in assay [8].
Regarding `Cc1oc2c(c1C(=O)Oc1ccccc1C#N)C(=O)c1ncccc1C2=O`, in [1], the inhibition entry is “inactive”. Moreover, the IC50 in assay [2] and in assay [4] was above 111 µM in each case.
